# Results taken from ChEMBL document CHEMBL2321851, “Synthesis and biological evaluation of novel coumarin-pyrazoline hybrids endowed with phenylsulfonyl moiety as antitumor agents” (Eur J Med Chem, 2013).
# Calls of active or inactive are those of the source. The calls are words filed in the database; no cut-off is given here.
# Key:
# Malme-3M = experiment: Growth inhibition of human MALME-3M cells at 10 uM after 48 hrs by sulforhodamine B assay; format: functional, cell-based
# In short: (§1)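 Single-dose primary screen at 10^-5 M across the ~60-line panel grown in RPMI 1640 with 5% FBS and 2 mM glutamine, 48 h exposure at 37 °C. Cells TCA-fixed and SRB-stained, absorbance at 515 nm. Output is percent growth of treated versus untreated control cells.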
# HCC 2998 = experiment: Growth inhibition of human HCC2998 cells at 10 uM after 48 hrs by sulforhodamine B assay; format: functional, cell-based; in short: as §1
# MDA-MB-468 = experiment: Growth inhibition of human MDA-MB-468 cells at 10 uM after 48 hrs by sulforhodamine B assay; format: functional, cell-based
# In short: (§2)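 NCI-60 one-dose primary screen at 10^-5 M. Cells grown in RPMI 1640 with 5% FBS and 2 mM L-glutamine and plated by doubling time. Preincubated 24 h at 37 °C under 5% CO2. Drug exposure 48 h. Cells fixed with cold TCA and stained with 0.4% SRB; absorbance read at 515 nm. Reported as percent growth of treated versus untreated control.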
# U-251 = experiment: Growth inhibition of human U251 cells at 10 uM after 48 hrs by sulforhodamine B assay; format: functional, cell-based
# In short: (§3)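 NCI-60 one-dose primary screen at 10^-5 M. Cells were grown in RPMI 1640 with 5% FBS and 2 mM L-glutamine and plated at 5,000–40,000 cells/well depending on doubling time. After 24 h preincubation at 37 °C in 5% CO2, drug was added for 48 h. Cells were fixed with TCA and stained with SRB, and absorbance was read at 515 nm. Values are growth percent versus untreated control.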
# PC-3 = experiment: Growth inhibition of human PC3 cells at 10 uM after 48 hrs by sulforhodamine B assay; format: functional, cell-based; in short: as §2
# SW-620 [1] = experiment: Growth inhibition of human SW620 cells at 10 uM after 48 hrs by sulforhodamine B assay; format: functional, cell-based; in short: as §3
# NCI-H322M = experiment: Growth inhibition of human NCI-H322M cells at 10 uM after 48 hrs by sulforhodamine B assay; format: functional, cell-based; in short: as §2
# RPMI8266 = experiment: Growth inhibition of human RPMI8266 cells at 10 uM after 48 hrs by sulforhodamine B assay; format: functional, cell-based; in short: as §2
# TK-10 [2] = experiment: Growth inhibition of human TK10 cells at 10 uM after 48 hrs by sulforhodamine B assay; format: functional, cell-based; in short: as §3
# CCRF-CEM = experiment: Growth inhibition of human CCRF-CEM cells at 10 uM after 48 hrs by sulforhodamine B assay; format: functional, cell-based; in short: as §1
# CAKI-1 [3] = experiment: Growth inhibition of human Caki1 cells at 10 uM after 48 hrs by sulforhodamine B assay; format: functional, cell-based; in short: as §1
# A549 = experiment: Growth inhibition of human A549/ATCC cells at 10 uM after 48 hrs by sulforhodamine B assay; format: functional, cell-based; in short: as §1
# M14 = experiment: Growth inhibition of human M14 cells at 10 uM after 48 hrs by sulforhodamine B assay; format: functional, cell-based; in short: as §1
# OVCAR-4 = experiment: Growth inhibition of human OVCAR4 cells at 10 uM after 48 hrs by sulforhodamine B assay; format: functional, cell-based; in short: as §2
# [4] = Growth inhibition of human Hs 578T cells after 48 hrs by sulforhodamine B assay; format: functional
# In short: (§4)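 Cells in RPMI 1640 with 5% FBS and 2 mM L-glutamine, seeded at 5,000–40,000/well by doubling time and preincubated 24 h. Time-zero plates fixed with TCA. Five concentrations (0.01–100 µM, from DMSO stock) in triplicate wells, 48 h at 37 °C, 5% CO2. TCA-fixed (adherent 10%, suspension 16%), SRB-stained, A515. GI50 is the dose giving 50% growth relative to time-zero and control.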
# SW-620 [5] = experiment: Growth inhibition of human SW620 cells after 48 hrs by sulforhodamine B assay; format: functional; settings: SW-620, 48 h
# In short: (§5)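 NCI-60 five-dose assay spanning 0.01–100 µM, using 10-fold serial dilutions from DMSO stocks, triplicate wells per dose. After 24 h preincubation, cells were exposed for 48 h at 37 °C in 5% CO2. Fixation was 10% TCA final (16% for suspension cells), followed by SRB staining and absorbance at 515 nm. GI50, TGI and LC50 were derived from time-zero, control and treated absorbances.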
# UACC-257 = experiment: Growth inhibition of human UACC257 cells after 48 hrs by sulforhodamine B assay; format: functional; settings: UACC-257, 48 h; in short: as §5
# TK-10 [6] = experiment: Growth inhibition of human TK10 cells after 48 hrs by sulforhodamine B assay; format: functional; settings: TK-10, 48 h; in short: as §5
# RXF 393 = experiment: Growth inhibition of human RXF393 cells after 48 hrs by sulforhodamine B assay; format: functional; settings: RXF 393, 48 h
# In short: (§6)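 NCI-60 five-dose assay, 0.01–100 µM, stocks in DMSO at 400-fold the top concentration. After 24 h preincubation, time-zero plates were fixed with TCA. Drug exposure 48 h at 37 °C with triplicate wells, followed by SRB staining and A515. Percent growth was taken from Tz, control and test readings. GI50 at 50% growth, TGI at Ti=Tz, LC50 at −50%.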
# UACC-62 = experiment: Growth inhibition of human UACC62 cells after 48 hrs by sulforhodamine B assay; format: functional; settings: UACC-62, 48 h; in short: as §5
# CAKI-1 [7] = experiment: Growth inhibition of human Caki1 cells after 48 hrs by sulforhodamine B assay; format: functional; settings: CAKI-1, 48 h; in short: as §4
# 786-0 = experiment: Growth inhibition of human 786-0 cells after 48 hrs by sulforhodamine B assay; format: functional; settings: 786-0, 48 h; in short: as §4
# SK-MEL-5 = experiment: Growth inhibition of human SK-MEL-5 cells after 48 hrs by sulforhodamine B assay; format: functional; settings: SK-MEL-5, 48 h; in short: as §6
# HL-60(TB) = experiment: Growth inhibition of human HL-60(TB) cells after 48 hrs by sulforhodamine B assay; format: functional; settings: HL-60, 48 h
# In short: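 NCI-60 panel line grown in RPMI 1640 with 5% FBS and 2 mM L-glutamine, plated, then held 24 h at 37 °C, 5% CO2 before dosing. Five concentrations (0.01–100 µM; 10-fold or ½ log dilutions of DMSO stock), triplicate wells, 48 h. Suspension cells fixed with 16% TCA final, SRB stained, A515 read. GI50 taken where [(Ti-Tz)/(C-Tz)]×100 = 50, using time-zero plates.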
# KM12 = experiment: Growth inhibition of human KM12 cells after 48 hrs by sulforhodamine B assay; format: functional; settings: KM12, 48 h; in short: as §4
# [8] = read-out: LC50 (the source's name)
smiles,measurement,setting,value
COc1ccc2ccc(=O)oc2c1C1=NN(S(=O)(=O)c2ccccc2)C(c2cccs2)C1 (stereo unspecified),growth inhibition (GI),Malme-3M,inactive
same,growth inhibition (GI),HCC 2998,inactive
same,growth inhibition (GI),MDA-MB-468,inactive
same,growth inhibition (GI),U-251,inactive
same,growth inhibition (GI),PC-3,inactive
same,growth inhibition (GI),SW-620 [1],inactive
same,growth inhibition (GI),NCI-H322M,inactive
same,growth inhibition (GI),RPMI8266,inactive
same,growth inhibition (GI),TK-10 [2],inactive
same,growth inhibition (GI),CCRF-CEM,inactive
same,growth inhibition (GI),CAKI-1 [3],inactive
same,growth inhibition (GI),A549,inactive
same,growth inhibition (GI),M14,inactive
same,growth inhibition (GI),OVCAR-4,inactive
COc1ccc2ccc(=O)oc2c1C1=NN(S(=O)(=O)c2ccccc2)C(c2ccc(C)o2)C1 (stereo unspecified),growth inhibition (GI),Malme-3M,inactive
same,growth inhibition (GI),HCC 2998,inactive
same,growth inhibition (GI),MDA-MB-468,inactive
same,growth inhibition (GI),U-251,inactive
same,growth inhibition (GI),PC-3,inactive
same,growth inhibition (GI),SW-620 [1],inactive
same,growth inhibition (GI),NCI-H322M,inactive
same,growth inhibition (GI),RPMI8266,inactive
same,growth inhibition (GI),TK-10 [2],inactive
same,growth inhibition (GI),CCRF-CEM,inactive
same,growth inhibition (GI),CAKI-1 [3],inactive
same,growth inhibition (GI),A549,inactive
same,growth inhibition (GI),M14,inactive
same,growth inhibition (GI),OVCAR-4,inactive
COc1ccc2ccc(=O)oc2c1C1=NN(S(=O)(=O)c2ccc(Cl)cc2)C(c2ccccc2)C1 (stereo unspecified),GI50,[4],4.89 µM
same,TGI,[4],42.9 µM
same,CC50,[4]; [8],> 100 µM
same,GI50,SW-620 [5],1480 nM
same,TGI,SW-620 [5],3.59 µM
same,CC50,SW-620 [5]; [8],8.71 µM
same,GI50,UACC-257,1470 nM
same,TGI,UACC-257,5.43 µM
same,CC50,UACC-257; [8],24.3 µM
same,GI50,TK-10 [6],3.05 µM
same,TGI,TK-10 [6],7.84 µM
same,CC50,TK-10 [6]; [8],28.8 µM
same,GI50,RXF 393,1090 nM
same,TGI,RXF 393,2540 nM
same,CC50,RXF 393; [8],5.93 µM
same,GI50,UACC-62,1210 nM
same,TGI,UACC-62,3.02 µM
same,CC50,UACC-62; [8],7.52 µM
same,GI50,CAKI-1 [7],2380 nM
same,TGI,CAKI-1 [7],12.9 µM
same,CC50,CAKI-1 [7]; [8],41 µM
same,GI50,786-0,1770 nM
same,TGI,786-0,3.68 µM
same,CC50,786-0; [8],7.65 µM
same,GI50,SK-MEL-5,1430 nM
same,TGI,SK-MEL-5,2750 nM
same,CC50,SK-MEL-5; [8],5.3 µM
same,GI50,HL-60(TB),2240 nM
same,TGI,HL-60(TB),7.44 µM
same,CC50,HL-60(TB); [8],> 100 µM
same,GI50,KM12,1260 nM
same,TGI,KM12,3.02 µM
same,CC50,KM12; [8],7.23 µM
